Results as given in article PMC9073569 (JAMA Network Open, 2022).
Read-outs that look alike come from different tables or passages of the source.

Key:
[1] = test system: moderate to severe pruritus in patients receiving hemodialysis; assay: 24-hour Worst Itching Intensity Numerical Rating Scale; assay type: in vivo, Japanese patients; details: week 8; for proportion of 4-point improvement in the NRS score: placebo 36%; for proportion of 3-point improvement in the NRS score: placebo 50%
In short: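 Adults aged 20 or older with ESKD on hemodialysis 3 times weekly for at least 12 weeks, with weekly mean NRS above 4, were randomized double-blind. Test compound or placebo was given IV after each dialysis session for 8 weeks. Worst itch over the prior 24 h (0–10) was logged daily in an e-diary and averaged weekly. Proportions improving ≥3 or ≥4 points at week 8 were compared with placebo by Fisher exact test.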

[2] = test system: patients with pruritus receiving hemodialysis; assay type: in vivo, Japanese patients; details: for Constipation / Death / Malaise / Other serious adverse drug reactions / Pyrexia: placebo 0; for Adverse events leading to Discontinuation / Nausea: placebo 1 (2); for Adverse events leading to Interruption / Arthralgia / Blood pressure decreased / Other serious adverse events: placebo 2 (3); for Dizziness / Procedural hypotension / Somnolence / Vomiting: placebo 3 (5); for Adverse drug reactions / Nasopharyngitis: placebo 7 (11); for Adverse events: placebo 42 (67); for drug-related serious AEs (kind of event): patients recovered after discontinuing or suspending use of the study drug
[3] = Plasma concentrations of difelikefalin; assay type: in vivo, Japanese patients; details: weeks 1, 4, and 7; LC-MS/MS
In short: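 Test compound was given IV at 0.25, 0.5 or 1.0 μg/kg after each hemodialysis session, 3 times weekly, with volume set by dry weight. Plasma was sampled before the first dialysis (weeks 1, 2, 4, 7, 8), 5 min post-dose (weeks 1, 4, 7), before the second dialysis (weeks 1, 4, 7) and 1 h post-dose (week 7). Assay was LC-MS/MS; summaries included geometric means and geometric CV.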

[4] = cited from earlier work
[5] = test system: pruritus in patients receiving hemodialysis; details: 0.5, 1.0, and 1.5 μg/kg; previous phase 2 trial in the US; cited from earlier work
[6] = 0.25 μg/kg iv 3 times a week, 8 weeks, n = 61
[7] = 0.5 μg/kg iv 3 times a week, 8 weeks, n = 61
[8] = 1.0 μg/kg iv 3 times a week, 8 weeks, n = 62

Substance: difelikefalin
- proportion of 4-point improvement in the NRS score ([1]; 0.25 μg/kg iv 3 times a week, n = 20 of 59): 34%
- proportion of 3-point improvement in the NRS score ([1]; 0.25 μg/kg iv 3 times a week, n = 31 of 59): 53%
- proportion of 4-point improvement in the NRS score ([1]; 0.5 μg/kg iv 3 times a week, n = 27 of 53): 51%
- proportion of 3-point improvement in the NRS score ([1]; 0.5 μg/kg iv 3 times a week, n = 32 of 53): 60%
- proportion of 4-point improvement in the NRS score ([1]; 1.0 μg/kg iv 3 times a week, n = 23 of 53): 43%
- proportion of 3-point improvement in the NRS score ([1]; 1.0 μg/kg iv 3 times a week, n = 30 of 53): 57%
- Constipation [2, 6]: 5 (8) No. (%)
- Death [2, 6]: 0 No. (%)
- Malaise [2, 6]: 2 (3) No. (%)
- Other serious adverse drug reactions [2, 6]: 0 No. (%)
- Pyrexia [2, 6]: 2 (3) No. (%)
- Adverse events leading to Discontinuation [2, 6]: 0 No. (%)
- Nausea [2, 6]: 0 No. (%)
- Adverse events leading to Interruption [2, 6]: 0 No. (%)
- Arthralgia [2, 6]: 3 (5) No. (%)
- Blood pressure decreased [2, 6]: 0 No. (%)
- Other serious adverse events [2, 6]: 3 (5) No. (%)
- Dizziness [2, 6]: 3 (5) No. (%)
- Procedural hypotension [2, 6]: 4 (7) No. (%)
- Somnolence [2, 6]: 2 (3) No. (%)
- Vomiting [2, 6]: 1 (2) No. (%)
- Adverse drug reactions [2, 6]: 9 (15) No. (%)
- Nasopharyngitis [2, 6]: 8 (13) No. (%)
- Adverse events [2, 6]: 44 (72) No. (%)
- drug-related serious AEs (kind of event) ([2]; 0.5 μg/kg group): Altered state of consciousness
- Constipation [2, 7]: 3 (5) No. (%)
- Death [2, 7]: 0 No. (%)
- Malaise [2, 7]: 2 (3) No. (%)
- Other serious adverse drug reactions [2, 7]: 1 (2) No. (%)
- Pyrexia [2, 7]: 4 (7) No. (%)
- Adverse events leading to Discontinuation [2, 7]: 4 (7) No. (%)
- Nausea [2, 7]: 1 (2) No. (%)
- Adverse events leading to Interruption [2, 7]: 5 (8) No. (%)
- Arthralgia [2, 7]: 5 (8) No. (%)
- Blood pressure decreased [2, 7]: 4 (7) No. (%)
- Other serious adverse events [2, 7]: 8 (13) No. (%)
- Dizziness [2, 7]: 3 (5) No. (%)
- Procedural hypotension [2, 7]: 3 (5) No. (%)
- Somnolence [2, 7]: 3 (5) No. (%)
- Vomiting [2, 7]: 1 (2) No. (%)
- Adverse drug reactions [2, 7]: 9 (15) No. (%)
- Nasopharyngitis [2, 7]: 6 (10) No. (%)
- Adverse events [2, 7]: 47 (77) No. (%)
- drug-related serious AEs (kind of event) ([2]; 1.0 μg/kg group): obstruction in the small intestine
- Constipation [2, 8]: 7 (11) No. (%)
- Death [2, 8]: 0 No. (%)
- Malaise [2, 8]: 4 (6) No. (%)
- Other serious adverse drug reactions [2, 8]: 1 (2) No. (%)
- Pyrexia [2, 8]: 0 No. (%)
- Adverse events leading to Discontinuation [2, 8]: 5 (8) No. (%)
- Nausea [2, 8]: 4 (6) No. (%)
- Adverse events leading to Interruption [2, 8]: 5 (8) No. (%)
- Arthralgia [2, 8]: 2 (3) No. (%)
- Blood pressure decreased [2, 8]: 3 (5) No. (%)
- Other serious adverse events [2, 8]: 5 (8) No. (%)
- Dizziness [2, 8]: 5 (8) No. (%)
- Procedural hypotension [2, 8]: 2 (3) No. (%)
- Somnolence [2, 8]: 6 (10) No. (%)
- Vomiting [2, 8]: 4 (6) No. (%)
- Adverse drug reactions [2, 8]: 17 (27) No. (%)
- Nasopharyngitis [2, 8]: 3 (5) No. (%)
- Adverse events ([2]; 1.0 μg/kg iv 3 times a week, 8 weeks, n = 62, P = .02): 53 (85) No. (%)
- changes in clinical laboratory tests, vital signs, and 12-lead electrocardiogram ([2]; 0.25, 0.5 and 1.0 μg/kg iv 3 times a week, 8 weeks): No notable changes
- plasma difelikefalin concentrations in relation to body weight classification [3]: No significant differences
- transfer to the CNS [4]: limited
- dose response in relation to efficacy [5]: no clear dose response
